The values that follow come from ChEMBL document CHEMBL1129263, “Structure-activity relationships of (E)-3-(1,4-benzoquinonyl)-2-[(3-pyridyl)-alkyl]-2-propenoic acid derivatives that inhibit both 5-lipoxygenase and thromboxane A2 synthetase” (J Med Chem, 1996).

The species entered for assay [1] is Rattus norvegicus. In words: Compound was evaluated in Vitro in glycogen induced peritoneal cells of rats(GPEC) for the inhibition of Prostaglandin E2 (PGE2) production at 0.1-100 uM. It is filed as functional, cell-based. In short, it runs like this:
(§1)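 Glycogen-elicited rat peritoneal leukocytes in Ca²⁺/Mg²⁺-free HBSS (5 × 10⁶ cells/mL; 5 × 10⁵ cells per aliquot). Cells were preincubated 5 min at 37 °C with compound or vehicle (0.1% DMSO/0.1% BSA), then stimulated with A23187 (4 µM, 10 min, 37 °C). The reaction was stopped with BW755C (100 µM). Supernatant LTB₄, TXB₂ and PGE₂ were measured by RIA. Points were run in duplicate; IC₅₀ by probit.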

The species named for assay [2] is Rattus norvegicus. The assay can be described thus: In vitro inhibition of Leukotriene B4 (LTB4) production in glycogen-induced peritoneal cells of rat. It is filed as functional, cell-based. In short, it runs like this:
as §1

The species entered for assay [3] is Rattus norvegicus. In words: In vitro inhibition of Thromboxane B2 (TXB2) production in glycogen-induced peritoneal cells of rat. Type of assay: functional, cell-based. The gist of the method:
as §1

For assay [4], the species on record is Rattus norvegicus. In words: Compound was evaluated in Vitro in glycogen induced peritoneal cells of rats(GPEC) for the inhibition of Prostaglandin E2 (PGE2) production at 0.1-1 uM. Type of assay: functional, cell-based. The gist of the method:
as §1

Assay [5] is filed under the species Homo sapiens. The assay can be described thus: Inhibitory activity of the compound against Thromboxane TXB2 production in human whole blood. It is filed as functional. The gist of the method: (§2)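 Fresh heparinized (10 U/mL) human volunteer blood, 0.4 mL aliquots. Blood was preincubated 5 min at 37 °C with compound or vehicle (0.1% DMSO/0.1% BSA), then challenged with A23187 (40 µM, 20 min, 37 °C). Plasma LTB₄ and TXB₂ were measured by RIA. Duplicate points; IC₅₀ by probit.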

For assay [6], the species on record is Homo sapiens. In words: Inhibitory activity of the compound against leukotriene (LT) B4 production in human whole blood. Type of assay: functional. The gist of the method:
as §2

Assay [7] is filed under the species Rattus norvegicus. The assay can be described thus: Compound was evaluated in Vitro in glycogen induced peritoneal cells of rats(GPEC) for the inhibition of Prostaglandin E2 (PGE2) production at 0.1-10 uM. Type of assay: functional, cell-based. In short, it runs like this:
as §1

The species entered for assay [8] is Homo sapiens. The assay can be described thus: Inhibitory activity of the compound against leukotriene (LT) B4 production in human neutrophils. It is filed as functional. In short, it runs like this:
(§3)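 Human blood neutrophils were isolated by dextran sedimentation and Percoll gradient and held in Ca²⁺/Mg²⁺-free HBSS (1 × 10⁶ cells/mL). Cells were preincubated 5 min at 37 °C with compound or vehicle (0.1% DMSO/0.1% BSA), then stimulated with A23187 (4 µM, 10 min). Supernatant LTB₄ was measured by RIA. Duplicate points; IC₅₀ by probit.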

The species entered for assay [9] is Homo sapiens. The assay can be described thus: Inhibitory activity of the compound against Thromboxane TXB2 production in human blood platelets. It is filed as functional. In short, it runs like this:
(§4)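 Washed human platelets in Tris-HCl-saline, pH 7.4, with 10 µM indomethacin (3 × 10⁸ cells/mL). Platelets were preincubated 5 min at 25 °C with compound or vehicle, then given PGH₂ (1 µg/mL, 3 min, 25 °C). The reaction was stopped with citrate/ethanol. Supernatant TXB₂ was measured by RIA. Duplicate points; IC₅₀ by probit.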

Assay [10] is filed under the species Homo sapiens. The assay can be described thus: In vitro inhibition of LTB4 production in human whole blood. It is filed as functional. The gist of the method: as §2
The nature of assay [11]: in vitro activities of TXB2 in human whole blood. It is filed as functional, tissue-based. The gist of the method:
as §2

For assay [12], the species on record is Rattus norvegicus. The assay can be described thus: Compound was evaluated in Vitro in glycogen induced peritoneal cells of rats(GPEC) for the inhibition of Leukotriene B4 (LTB4) production. Type of assay: functional, cell-based. In short, it runs like this: as §1
A short description of assay [13]: in vitro activities of TXB2 in human platelets. It is filed as functional. The gist of the method: as §4
The species named for assay [14] is Homo sapiens. In words: In vitro inhibition of LTB4 production in human neutrophils. It is filed as functional. The gist of the method:
as §3

Some results are limits rather than exact numbers.

For the compound `CCOC1=C(C)C(=O)C(C)=C(/C=C(\CCCCCc2cccnc2)C(=O)O)C1=O`, the IC50 in the assay listed under Rattus norvegicus [1] amounted to 100 µM; in the assay listed under Rattus norvegicus [2] it was 0.84 µM; in the assay listed under Rattus norvegicus [3], 0.12 µM.

Turning to `CCCCCCCOC1=C(C)C(=O)C(C)=C(/C=C(\CCCCCc2cccnc2)C(=O)O)C1=O`, the IC50 was 0.27 µM in the assay listed under Rattus norvegicus [2] and under 0.1 µM in the assay filed under Rattus norvegicus [3].

In the case of `COC1=C(C)C(=O)C(C)=C(/C=C(\CCCCCCc2cccnc2)C(=O)O)C1=O`, the values for the IC50 in the assay listed under Rattus norvegicus [4], in the assay filed under Rattus norvegicus [2] and in the assay listed under Rattus norvegicus [3] were 100 µM, 0.18 µM and under 0.1 µM, respectively.

In the case of `COC1=C(C)C(=O)C(C)=C(/C=C(\CCCCCc2cccnc2)C(=O)O)C1=O`, the IC50 in the assay listed under Rattus norvegicus [1] is over 100 µM; in the assay listed under Rattus norvegicus [2] it was 0.54 µM; in the assay filed under Rattus norvegicus [3] it was 0.18 µM.

With `CC(c1cc2ccccc2s1)N(O)C(N)=O` (centres undefined) [ZILEUTON], the IC50 is over 100 µM in the assay filed under Homo sapiens [5] and 1.3 µM in the assay filed under Homo sapiens [6].

`COC1=C(C)C(=O)C(/C=C(\CCCCc2cccnc2)C(=O)O)=C(C)C1=O`: the values for the IC50 in the assay listed under Rattus norvegicus [7], in the assay listed under Rattus norvegicus [2] and in the assay filed under Rattus norvegicus [3] were over 100 µM, 1.4 µM and 0.09 µM, respectively.

As for `COC1=C(OC)C(=O)C(/C=C(\CCCCCc2cccnc2)C(=O)O)=C(C)C1=O`, the IC50 was over 100 µM in the assay filed under Rattus norvegicus [7], 11.7 µM in the assay listed under Rattus norvegicus [2] and 0.41 µM in the assay listed under Rattus norvegicus [3].

`O=C(O)/C=C/c1ccc(Cn2ccnc2)cc1` [OZAGREL]: the IC50 in the assay filed under Homo sapiens [8] was over 100 µM; in the assay filed under Homo sapiens [9] it was 1.9 µM; in the assay filed under Homo sapiens [5] it was under 0.1 µM; in the assay listed under Homo sapiens [6], over 100 µM.

`CCOC1=C(C)C(=O)C(/C=C(\CCCCCc2cccnc2)C(=O)O)=C(C)C1=O`: the values for the IC50 in the assay filed under Rattus norvegicus [4], in the assay filed under Rattus norvegicus [2] and in the assay listed under Rattus norvegicus [3] were 100 µM, 4.4 µM and 0.32 µM, respectively.

As for `COC1=C(/C=C(\CCCCCc2cccnc2)C(=O)O)C(=O)C(C)=CC1=O`, the IC50 in the assay listed under Rattus norvegicus [2] amounted to 0.75 µM; in the assay listed under Rattus norvegicus [3], 0.5 µM.

Take `COC1=C(C)C(=O)C(/C=C(\CCCc2cccnc2)C(=O)O)=C(C)C1=O`: the IC50 in the assay listed under Rattus norvegicus [7] stood at 100 µM; in the assay filed under Rattus norvegicus [2] it was 3.2 µM; in the assay filed under Rattus norvegicus [3], 0.48 µM.

In the case of `COC1=C(C)C(=O)C(/C=C(\CCCCCc2cccnc2)C(=O)O)=C(C)C1=O`, the IC50 stood at 5.8 µM in the assay listed under Homo sapiens [10]; 3.2 µM in assay [11]; 0.82 µM in the assay filed under Rattus norvegicus [2]; 820 µM in the assay filed under Rattus norvegicus [12]; 0.39 µM in assay [13]; 0.07 µM in the assay filed under Rattus norvegicus [3]. Further, in the assay listed under Homo sapiens [14], the IC50 turned out to be 0.9 µM.

Consider `COc1c(C)c(O)c(C)c(/C=C(\CCCCCc2cccnc2)C(=O)O)c1O`, for which the IC50 in the assay filed under Rattus norvegicus [7] is over 100 µM; in the assay filed under Rattus norvegicus [2], over 3 µM; in the assay filed under Rattus norvegicus [3], 1.5 µM.

Consider `CC1=C(/C=C(\CCCCCc2cccnc2)C(=O)O)C(=O)C(OCC2CCCCC2)=C(C)C1=O`, for which the IC50 is over 100 µM in the assay filed under Rattus norvegicus [7], 0.27 µM in the assay filed under Rattus norvegicus [2] and under 0.1 µM in the assay filed under Rattus norvegicus [3].

For `CCCCOC1=C(C)C(=O)C(C)=C(/C=C(\CCCc2cccnc2)C(=O)O)C1=O`, the 50% inhibitory concentration (IC50) is 1.8 µM in the assay listed under Rattus norvegicus [2] and 0.89 µM in the assay filed under Rattus norvegicus [3].

`COC1=C(C)C(=O)C(/C=C(\CCCCCCc2cccnc2)C(=O)O)=C(C)C1=O`: the IC50 is 100 µM in the assay listed under Rattus norvegicus [7], 0.59 µM in the assay filed under Rattus norvegicus [2] and 0.12 µM in the assay listed under Rattus norvegicus [3].

Turning to `COc1c(O)c(C)c(C)c(O)c1/C=C(\CCCCCc1cccnc1)C(=O)O`, the results for the IC50 in the assay filed under Rattus norvegicus [7], in the assay filed under Rattus norvegicus [2] and in the assay listed under Rattus norvegicus [3] were over 100 µM, 2.1 µM and 0.14 µM, respectively.

On to `COC1=C(/C=C(\CCCCCCc2cccnc2)C(=O)O)C(=O)C(C)=C(C)C1=O`, for which the results for the IC50 in the assay filed under Rattus norvegicus [2] and in the assay filed under Rattus norvegicus [3] were 0.22 µM and 0.42 µM, respectively.

For the compound `CCCCOC1=C(C)C(=O)C(C)=C(/C=C(\CCCCCc2cccnc2)C(=O)O)C1=O`, the figures for the IC50 in the assay listed under Rattus norvegicus [4], in the assay filed under Rattus norvegicus [2] and in the assay listed under Rattus norvegicus [3] were 100 µM, 1 µM and under 0.1 µM, respectively.

For the compound `COc1c(C)c(O)c(/C=C(\CCCCCc2cccnc2)C(=O)O)c(C)c1O`, the IC50 in the assay filed under Homo sapiens [10] is over 100 µM; in assay [11], 3 µM; in the assay listed under Rattus norvegicus [2] it was 4.9 µM; in the assay filed under Rattus norvegicus [12], 4900 µM; in assay [13] it was 1.9 µM; in the assay listed under Rattus norvegicus [3], 0.4 µM. In the assay filed under Homo sapiens [14], this compound yielded an IC50 of 1.9 µM.

`CCCCCCCOC1=C(C)C(=O)C(/C=C(\CCCCCc2cccnc2)C(=O)O)=C(C)C1=O`: the IC50 is over 100 µM in the assay filed under Rattus norvegicus [4], 3.2 µM in the assay listed under Rattus norvegicus [2] and 0.16 µM in the assay filed under Rattus norvegicus [3].

For `COC1=C(/C=C(\CCCCCc2cccnc2)C(=O)O)C(=O)C(C)=C(C)C1=O`, the IC50 came out at 0.17 µM in the assay filed under Rattus norvegicus [2] and 0.11 µM in the assay listed under Rattus norvegicus [3].

Usually IC50 stands for the concentration that gives 50% inhibition.
